Laboratory results as given in ChEMBL document CHEMBL4196128 (ACS Med Chem Lett, 2018).

What was measured:
[1] = target: Mitogen-activated protein kinase 1 (Homo sapiens, UniProt P28482); test: Inhibition of ERK2 (unknown origin) using peptide substrate measured after 45 mins by IMAP assay
[2] = Tmax in Beagle dog at 30 mg/kg, po; format: ADME, organism-based, Canis lupus familiaris; conditions: in vivo
Procedure, shortened: (§1)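 Oral dosing in male CD1 mice (30 mg/kg, n = 27), Sprague–Dawley rats (10 mg/kg, n = 3), beagle dogs (30 mg/kg, n = 3) and cynomolgus monkeys (10 mg/kg, n = 3). Mean Tmax was read from plasma concentration–time data. Bioavailability was derived from oral AUC(0–∞) compared with intravenous AUC.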

Cytochrome P450 3A4 [3] = target: T1, Cytochrome P450 3A4 (Homo sapiens, UniProt P08684); test: Inhibition of CYP3A4 (unknown origin) co-incubated with substrate; format: ADME
T1 sequence (P08684 whole entry): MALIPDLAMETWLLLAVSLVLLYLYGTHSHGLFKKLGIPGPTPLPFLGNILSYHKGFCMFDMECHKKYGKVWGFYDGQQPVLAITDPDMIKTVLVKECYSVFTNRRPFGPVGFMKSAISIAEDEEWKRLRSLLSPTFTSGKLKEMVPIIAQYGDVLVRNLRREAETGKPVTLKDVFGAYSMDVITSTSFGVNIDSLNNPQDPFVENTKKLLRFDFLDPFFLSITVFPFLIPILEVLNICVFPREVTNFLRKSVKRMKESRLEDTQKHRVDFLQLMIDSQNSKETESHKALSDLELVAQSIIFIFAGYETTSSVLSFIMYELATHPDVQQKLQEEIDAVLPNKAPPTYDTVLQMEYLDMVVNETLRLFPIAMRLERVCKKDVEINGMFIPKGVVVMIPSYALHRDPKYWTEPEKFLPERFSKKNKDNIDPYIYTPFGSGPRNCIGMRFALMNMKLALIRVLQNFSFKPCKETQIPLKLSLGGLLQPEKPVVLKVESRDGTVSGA

Cavia porcellus [4] = test: Cardiotoxicity in telemetered guinea pig assessed as changes in PR interval at 30 to 100 mg/kg; format: toxicity, organism-based; conditions: in vivo
Procedure, shortened: (§2)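 Telemetered guinea pigs were exposed at 30 and 100 mg/kg. Electrocardiographic PR, QRS and QT/QTc intervals were monitored for changes related to the test article, and exposure was referenced to total Cmax.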

hERG (KCNH2) [5] = target: T2, hERG (KCNH2) (Homo sapiens, UniProt Q12809); test: Inhibition of human ERG at 5 mg/ml by binding assay relative to control; set-up: dose or concentration left out as unconfirmed
T2 sequence (Q12809 whole entry): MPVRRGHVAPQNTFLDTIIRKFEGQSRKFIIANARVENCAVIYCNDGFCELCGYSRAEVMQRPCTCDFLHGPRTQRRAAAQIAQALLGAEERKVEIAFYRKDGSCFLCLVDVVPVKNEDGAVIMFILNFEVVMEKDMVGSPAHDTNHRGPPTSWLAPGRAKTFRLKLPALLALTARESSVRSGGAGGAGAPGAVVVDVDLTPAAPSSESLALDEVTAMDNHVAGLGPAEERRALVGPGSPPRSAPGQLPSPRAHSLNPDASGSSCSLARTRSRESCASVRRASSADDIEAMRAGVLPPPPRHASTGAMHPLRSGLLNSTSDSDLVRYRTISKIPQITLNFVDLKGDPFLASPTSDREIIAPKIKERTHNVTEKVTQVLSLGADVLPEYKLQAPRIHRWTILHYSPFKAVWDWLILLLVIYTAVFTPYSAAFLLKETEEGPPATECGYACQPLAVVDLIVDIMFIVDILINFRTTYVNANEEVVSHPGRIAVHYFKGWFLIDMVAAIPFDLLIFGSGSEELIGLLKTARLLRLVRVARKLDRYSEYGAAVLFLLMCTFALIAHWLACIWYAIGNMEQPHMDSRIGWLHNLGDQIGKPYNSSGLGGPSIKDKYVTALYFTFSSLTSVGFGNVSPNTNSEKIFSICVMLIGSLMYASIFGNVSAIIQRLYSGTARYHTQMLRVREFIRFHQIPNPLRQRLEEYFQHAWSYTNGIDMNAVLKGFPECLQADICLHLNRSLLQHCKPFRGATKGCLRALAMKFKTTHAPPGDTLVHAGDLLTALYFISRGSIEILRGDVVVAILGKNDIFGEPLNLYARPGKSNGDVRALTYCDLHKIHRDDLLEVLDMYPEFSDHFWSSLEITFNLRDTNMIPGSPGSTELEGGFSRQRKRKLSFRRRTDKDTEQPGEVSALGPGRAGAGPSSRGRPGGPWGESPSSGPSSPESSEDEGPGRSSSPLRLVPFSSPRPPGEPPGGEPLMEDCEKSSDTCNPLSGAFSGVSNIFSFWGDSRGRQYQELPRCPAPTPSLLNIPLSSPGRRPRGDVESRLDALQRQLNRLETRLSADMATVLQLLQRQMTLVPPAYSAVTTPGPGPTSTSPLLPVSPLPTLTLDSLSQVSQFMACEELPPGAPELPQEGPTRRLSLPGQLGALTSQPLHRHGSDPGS

[6] = Apparent permeability across basolateral to apical side in human Caco2 cells; format: ADME, cell-based; conditions: Caco-2, read-out: permeability
Cavia porcellus [7] = test: Cardiotoxicity in telemetered guinea pig assessed as changes in QRS interval at 30 to 100 mg/kg; format: toxicity, organism-based; conditions: in vivo; procedure, shortened: as §2
[8] = Protein binding in human plasma at 10 uM; format: ADME, cell-free; conditions: read-out: PPB
[9] = Oral bioavailability in Beagle dog at 30 mg/kg; format: ADME, organism-based, Canis lupus familiaris; conditions: in vivo; procedure, shortened: as §1
[10] = Oral bioavailability in Sprague-Dawley rat at 10 mg/kg; format: ADME, organism-based; conditions: in vivo; procedure, shortened: as §1
COLO 205 [11] = test: Antitumor activity against human COLO205 cells xenografted in nude mouse assessed as tumor regression at 60 mg/kg, po bid measured after 28 days relative to control; format: functional
Procedure, shortened: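 Female nude mice carrying Colo-205 human colon tumor xenografts were randomized to oral dosing twice daily at 20, 40 or 60 mg/kg, or to vehicle. After 28 days of treatment, tumor growth inhibition or tumor regression was assessed relative to vehicle control, with P-value testing.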

COLO 205 [12] = test: Antiproliferative activity against human COLO205 cells harboring BRAF V600E/D mutant measured after 4 days; format: functional, cell-based; conditions: COLO 205, 96 h
Cytochrome P450 2C19 = Cytochrome P450 2C19 (Homo sapiens, UniProt P33261); test: Inhibition of CYP2C19 (unknown origin) preincubated followed by substrate addition; format: ADME
Sequence of Cytochrome P450 2C19 (P33261 whole entry): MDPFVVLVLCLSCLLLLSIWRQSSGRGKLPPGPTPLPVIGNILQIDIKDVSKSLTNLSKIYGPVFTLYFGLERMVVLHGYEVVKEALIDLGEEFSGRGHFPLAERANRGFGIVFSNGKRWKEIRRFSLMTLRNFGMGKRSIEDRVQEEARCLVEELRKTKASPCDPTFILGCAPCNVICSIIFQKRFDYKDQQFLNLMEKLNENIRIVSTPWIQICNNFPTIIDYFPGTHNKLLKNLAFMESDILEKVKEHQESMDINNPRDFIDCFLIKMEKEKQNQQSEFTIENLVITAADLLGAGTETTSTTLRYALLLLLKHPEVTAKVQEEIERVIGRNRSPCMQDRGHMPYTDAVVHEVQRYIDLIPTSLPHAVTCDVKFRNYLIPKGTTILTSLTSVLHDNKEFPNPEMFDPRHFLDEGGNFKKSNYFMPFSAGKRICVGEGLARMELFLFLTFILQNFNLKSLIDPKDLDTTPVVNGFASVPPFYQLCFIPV

[13] = Half life in monkey at 1 mg/kg, iv; conditions: cynomolgus monkey, in vivo
hERG (KCNH2) [14] = target: T2, hERG (KCNH2); test: Inhibition of human ERG at 1 uM by IonWork assay relative to control
Cytochrome P450 3A4 [15] = target: T1, Cytochrome P450 3A4; test: Inhibition of CYP3A4 (unknown origin) preincubated followed by substrate addition; format: ADME
[16] = Clearance in Beagle dog at 3 mg/kg, iv; format: ADME, organism-based, Canis lupus familiaris; conditions: in vivo
Procedure, shortened: (§3)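 The compound was given intravenously as an aqueous solution in 20% hydroxypropyl-β-cyclodextrin. Animals were male CD1 mice (10 mg/kg, n = 30), Sprague–Dawley rats (3 mg/kg, n = 3), beagle dogs (3 mg/kg, n = 3) and cynomolgus monkeys (1 mg/kg, n = 3). Plasma concentration–time data gave mean AUC(0–∞), half-life, mean residence time, clearance and Vd,ss.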

Cytochrome P450 2C8 = target: T3, Cytochrome P450 2C8 (Homo sapiens, UniProt P10632); test: Inhibition of CYP2C8 (unknown origin) preincubated followed by substrate addition; format: ADME
T3 sequence (P10632 whole entry): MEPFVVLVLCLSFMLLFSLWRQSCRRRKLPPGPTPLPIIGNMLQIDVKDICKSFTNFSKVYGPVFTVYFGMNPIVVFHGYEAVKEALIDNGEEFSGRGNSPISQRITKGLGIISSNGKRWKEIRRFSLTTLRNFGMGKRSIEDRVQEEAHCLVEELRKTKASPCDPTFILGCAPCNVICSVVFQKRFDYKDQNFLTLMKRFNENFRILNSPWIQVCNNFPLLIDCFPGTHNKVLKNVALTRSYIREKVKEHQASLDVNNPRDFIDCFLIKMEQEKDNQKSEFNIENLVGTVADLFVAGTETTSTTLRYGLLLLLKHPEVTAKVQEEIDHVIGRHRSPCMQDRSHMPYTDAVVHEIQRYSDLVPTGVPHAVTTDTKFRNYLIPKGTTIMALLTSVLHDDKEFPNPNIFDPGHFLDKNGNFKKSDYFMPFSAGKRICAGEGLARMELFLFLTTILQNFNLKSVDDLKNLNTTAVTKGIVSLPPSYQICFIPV

[17] = Protein binding in dog plasma at 10 uM; format: ADME, cell-free, Canis lupus familiaris; conditions: read-out: PPB
[18] = Protein binding in monkey plasma at 10 uM; format: ADME, cell-free, Macaca mulatta; conditions: rhesus monkey, read-out: PPB
hERG (KCNH2) [19] = target: T2, hERG (KCNH2); test: Inhibition of human ERG at 600 nM by voltage clamp method relative to control
Caspase (Homo sapiens) = Caspase (Homo sapiens) (UniProt P49662+P55211+P42574+P51878+P55212+P55210+Q14790+P29466+P42575+Q92851+P31944+Q6UXS9); test: Activation of caspase (unknown origin); format: protein assay
Cytochrome P450 2D6 = Cytochrome P450 2D6 (Homo sapiens, UniProt P10635); test: Inhibition of CYP2D6 (unknown origin) preincubated followed by substrate addition; format: ADME
Sequence of Cytochrome P450 2D6 (P10635 whole entry): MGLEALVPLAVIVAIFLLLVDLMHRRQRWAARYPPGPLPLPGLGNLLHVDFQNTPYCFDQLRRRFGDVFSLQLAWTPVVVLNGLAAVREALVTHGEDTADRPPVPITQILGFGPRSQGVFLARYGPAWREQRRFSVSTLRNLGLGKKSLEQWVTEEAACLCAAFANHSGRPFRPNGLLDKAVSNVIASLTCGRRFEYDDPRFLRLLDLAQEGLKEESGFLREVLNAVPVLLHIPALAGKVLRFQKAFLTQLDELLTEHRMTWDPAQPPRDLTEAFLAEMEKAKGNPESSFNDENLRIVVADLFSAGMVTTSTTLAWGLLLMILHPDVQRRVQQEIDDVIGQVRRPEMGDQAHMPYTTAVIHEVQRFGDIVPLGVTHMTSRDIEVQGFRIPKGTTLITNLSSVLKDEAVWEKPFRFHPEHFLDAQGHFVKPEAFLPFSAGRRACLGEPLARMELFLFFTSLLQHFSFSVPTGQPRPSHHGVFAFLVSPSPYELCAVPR

[20] = Oral bioavailability in monkey at 10 mg/kg; conditions: cynomolgus monkey, in vivo
[21] = Half life in Sprague-Dawley rat at 3 mg/kg, iv; format: ADME, organism-based; conditions: in vivo; procedure, shortened: as §3
[22] = Volume of distribution at steady state in CD1 mouse at 10 mg/kg, iv; format: ADME, organism-based; conditions: in vivo, read-out: Vdss
Procedure, shortened: (§4)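 Intravenous dosing in male CD1 mice (10 mg/kg, n = 30), Sprague–Dawley rats (3 mg/kg, n = 3), beagle dogs (3 mg/kg, n = 3) and cynomolgus monkeys (1 mg/kg, n = 3). Vehicle was aqueous 20% hydroxypropyl-β-cyclodextrin. Mean residence time and steady-state volume of distribution were taken from plasma concentration–time profiles as mean parameters.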

[23] = target: Mitogen-activated protein kinase; ERK1/ERK2 (Homo sapiens) (UniProt P27361+P28482); test: Inhibition of ERK1/2 phosphorylation in human A2058 cells after 24 hrs by Western blot analysis; format: cell-based
Sequence of Mitogen-activated protein kinase; ERK1/ERK2 (Homo sapiens) (P27361 whole entry, looked up): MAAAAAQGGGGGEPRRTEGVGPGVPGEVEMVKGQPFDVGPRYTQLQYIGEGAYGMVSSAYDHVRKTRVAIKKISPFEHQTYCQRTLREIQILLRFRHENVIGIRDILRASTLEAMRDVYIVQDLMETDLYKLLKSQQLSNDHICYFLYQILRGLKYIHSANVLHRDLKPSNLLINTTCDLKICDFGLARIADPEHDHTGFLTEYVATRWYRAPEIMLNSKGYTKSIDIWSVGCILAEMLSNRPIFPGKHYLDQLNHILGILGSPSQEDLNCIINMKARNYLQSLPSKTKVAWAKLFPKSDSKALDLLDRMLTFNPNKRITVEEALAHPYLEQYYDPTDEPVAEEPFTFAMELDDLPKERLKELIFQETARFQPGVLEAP
Sequence of Mitogen-activated protein kinase; ERK1/ERK2 (Homo sapiens) (P28482 whole entry, looked up): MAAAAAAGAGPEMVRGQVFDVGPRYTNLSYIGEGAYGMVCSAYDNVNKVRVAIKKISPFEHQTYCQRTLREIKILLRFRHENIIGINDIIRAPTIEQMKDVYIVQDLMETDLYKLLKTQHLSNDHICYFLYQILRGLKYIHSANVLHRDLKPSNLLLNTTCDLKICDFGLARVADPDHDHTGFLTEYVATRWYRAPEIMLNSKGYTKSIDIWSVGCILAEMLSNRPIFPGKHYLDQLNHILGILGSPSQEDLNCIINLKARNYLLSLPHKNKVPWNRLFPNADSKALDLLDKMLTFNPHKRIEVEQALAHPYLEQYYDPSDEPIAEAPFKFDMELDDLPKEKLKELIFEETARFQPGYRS
Procedure, shortened: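 A2058 melanoma cells were treated across a compound dose range. pERK1/2 and pRSK levels were detected by Western blot analysis.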

[24] = Mean residence time in Beagle dog at 3 mg/kg, iv; format: ADME, organism-based, Canis lupus familiaris; conditions: in vivo; procedure, shortened: as §4
[25] = Half life in CD1 mouse at 10 mg/kg, iv; format: ADME, organism-based; conditions: in vivo; procedure, shortened: as §3
Cytochrome P450 2C9 [26] = target: T4, Cytochrome P450 2C9 (Homo sapiens, UniProt P11712); test: Inhibition of CYP2C9 (unknown origin) co-incubated with substrate; format: ADME
T4 sequence (P11712 whole entry): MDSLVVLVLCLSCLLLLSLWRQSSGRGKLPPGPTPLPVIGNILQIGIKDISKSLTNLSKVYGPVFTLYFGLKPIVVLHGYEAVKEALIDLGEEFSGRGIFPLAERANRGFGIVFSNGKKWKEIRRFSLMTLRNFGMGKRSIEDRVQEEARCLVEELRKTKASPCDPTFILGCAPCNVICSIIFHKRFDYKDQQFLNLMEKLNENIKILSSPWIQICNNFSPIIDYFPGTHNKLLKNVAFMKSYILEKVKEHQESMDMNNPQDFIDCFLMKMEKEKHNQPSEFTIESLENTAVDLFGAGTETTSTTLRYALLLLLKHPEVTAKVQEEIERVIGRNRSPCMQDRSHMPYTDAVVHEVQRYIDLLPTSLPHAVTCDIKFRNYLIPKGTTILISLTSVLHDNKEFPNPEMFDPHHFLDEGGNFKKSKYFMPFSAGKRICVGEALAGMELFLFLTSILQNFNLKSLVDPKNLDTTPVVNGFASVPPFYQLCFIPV

Mus musculus = test: Oral bioavailability in CD1 mouse at 30 mg/kg; format: ADME, organism-based; conditions: in vivo; procedure, shortened: as §1
[27] = target: Mitogen-activated protein kinase 3 (Homo sapiens, UniProt P27361); test: Inhibition of ERK1 (unknown origin) using peptide substrate measured after 45 mins by IMAP assay
Sequence of Mitogen-activated protein kinase 3 (P27361 whole entry): as the sequence (P27361 whole entry, looked up) above

Cytochrome P450 2C9 [28] = target: T4, Cytochrome P450 2C9; test: Inhibition of CYP2C9 (unknown origin) preincubated followed by substrate addition; format: ADME

Sequence of Mitogen-activated protein kinase 1 (P28482 whole entry): as the sequence (P28482 whole entry, looked up) above

## CS[C@@]1(C(=O)Nc2ccc3[nH]nc(-c4ccc(OC(C)C)nc4)c3c2)CCN(CC(=O)N2CC=C(c3ccc(-c4ncn(C)n4)cc3)CC2)C1 [MK-8353]
[1]
  IC50: 7 nM
[2]
  Tmax: 4 h
Cytochrome P450 3A4 [3]
  IC50: > 5000 nM
Cavia porcellus [4]
  Activity: Non-Toxic
hERG (KCNH2) [5]
  inhibition: 6%
[6]
  Papp B→A: 40 ×10⁻⁶ cm/s
Cavia porcellus [7]
  Activity: Non-Toxic
[8]
  fraction unbound at 10 µM: < 0.01
[9]
  bioavailability: 23%
[10]
  bioavailability: 50%
COLO 205 [11]
  Activity: 40%
COLO 205 [12]
  IC50: 23 nM
Cytochrome P450 2C19
  inhibition (INH): Not Active
[13]
  half-life: 1.3 h
hERG (KCNH2) [14]
  inhibition at 1 µM: -1.7%
Cytochrome P450 3A4 [15]
  IC50: 1700 nM
[16]
  clearance: 3.9 mL/min/kg
Cytochrome P450 2C8
  IC50: 3500 nM
[17]
  fraction unbound at 10 µM: < 0.01
[18]
  fraction unbound at 10 µM: < 0.01
hERG (KCNH2) [19]
  inhibition at 0.6 µM: 16%
Caspase (Homo sapiens)
  Activity: 185 nM
Cytochrome P450 2D6
  inhibition (INH): Not Active
[20]
  bioavailability: 2%
[21]
  half-life: 1.6 h
[22]
  Vd: 3.3 L/kg
[23]
  inhibition: Dose-dependent effect
[24]
  MRT: 4 h
[25]
  half-life: 1.8 h
Cytochrome P450 2C9 [26]
  IC50: > 5000 nM
Mus musculus
  F: 80%
[27]
  IC50: 20 nM
Cytochrome P450 2C9 [28]
  IC50: > 5000 nM
